Measured values from ChEMBL document CHEMBL1649328, “Assessment of pandemic and seasonal influenza A (H1N1) virus susceptibility to neuraminidase inhibitors in three enzyme activity inhibition assays” (Antimicrob Agents Chemother, 2010).

Tests used:
Influenza A virus [1] = assay: Antiviral activity against influenza A (A/Osaka/180/2009 (H1N1)) virus harboring neuraminidase H275Y mutant after 30 mins by NA-star substrate based chemiluminescent assay; assay type: functional, organism-based
Method in brief: (§1)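 Titrated virus in NA-Star buffer (26 mM MES, 4 mM CaCl2, pH 6.0) was preincubated with ten half-log inhibitor dilutions (0.03–1,000 nM final) for 30 min at 37°C, then with substrate for 30 min at room temperature. Accelerator solution was added and luminescence read for 0.1 s. IC50 came from a Vmax·[1−x/(K+x)] fit, mean of ≥3 experiments.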

Influenza A virus [2] = assay: Antiviral activity against influenza A (A/Hong Kong/2369/2009 (H1N1)) virus harboring neuraminidase H275Y mutant after 30 mins by NA-star substrate based chemiluminescent assay; assay type: functional, organism-based; method in brief: as §1
Influenza A virus [3] = assay: Antiviral activity against influenza A (A/Singapore/57/2009 (H1N1)) virus harboring neuraminidase H275Y mutant after 30 mins by MUNANA substrate based fluorometric assay; assay type: functional, organism-based
Method in brief: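 Fluorometric NA inhibition with MUNANA (100 μM final). Titrated virus in NA-Star buffer (26 mM MES, 4 mM CaCl2, pH 6.0) was preincubated with ten half-log inhibitor dilutions (0.03–1,000 nM final) for 30 min at 37°C, then with substrate for 30 min at 37°C. The reaction was stopped with 0.1 M glycine in 25% ethanol, pH 10.7, and 4-methylumbelliferone was read at ex 365/em 450 nm. IC50 came from a Vmax·[1−x/(K+x)] fit, mean of ≥3 experiments.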

Influenza A virus [4] = assay: Antiviral activity against influenza A (A/North Carolina/01/2009 (H1N1)) virus harboring neuraminidase H275Y mutant after 16 to 18 hrs by fetuin substrate based colorimetric assay; assay type: functional, organism-based
Method in brief: (§2)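 Colorimetric NA inhibition with fetuin substrate. Virus was diluted in NA-Star buffer (26 mM MES, 4 mM CaCl2, pH 6.0) to give OD549 of 0.4–0.8 after 18 h. It was preincubated with ten half-log inhibitor dilutions (0.03–1,000 nM final) for 1 h at 37°C, then with fetuin (5.5 mg/ml final) for 16–18 h at 37°C. Released sialic acid was read at 549 nm after periodate/TBA reaction and butanol extraction. IC50 came from a Vmax·[1−x/(K+x)] fit, mean of ≥2 experiments.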

Influenza A virus [5] = assay: Antiviral activity against influenza A (A/Osaka/180/2009 (H1N1)) virus harboring neuraminidase H275Y mutant after 16 to 18 hrs by fetuin substrate based colorimetric assay; assay type: functional, organism-based; method in brief: as §2
Influenza A virus [6] = assay: Ratio of IC50 for influenza A (A/North Carolina/01/2009 (H1N1)) virus harboring neuraminidase H275Y mutant to IC50 for influenza A (A/Washington/29/2009 (H1N1)) virus expressing wild type enzyme by NA-star substrate based chemiluminescent assay; assay type: functional
Influenza A virus [7] = assay: Ratio of IC50 for influenza A (A/Montana/02/2009 (H1N1)) virus harboring neuraminidase H275Y mutant to IC50 for influenza A (A/Washington/29/2009 (H1N1)) virus expressing wild type enzyme by NA-star substrate based chemiluminescent assay; assay type: functional
Influenza A virus [8] = assay: Ratio of IC50 for influenza A (A/North Carolina/01/2009 (H1N1)) virus harboring neuraminidase H275Y mutant to IC50 for influenza A (A/Washington/29/2009 (H1N1)) virus expressing wild type enzyme by MUNANA substrate based fluorometric assay; assay type: functional
Influenza A virus [9] = assay: Ratio of IC50 for influenza A (A/New York/18/2009 (H1N1)) virus harboring neuraminidase H275Y mutant to IC50 for influenza A (A/Washington/10/2008 (H1N1)) virus expressing wild type enzyme by fetuin substrate based colorimetric assay; assay type: functional
Influenza A virus [10] = assay: Ratio of IC50 for influenza A (A/Hong Kong/2369/2009 (H1N1)) virus harboring neuraminidase H275Y mutant to IC50 for influenza A (A/Washington/29/2009 (H1N1)) virus expressing wild type enzyme by fetuin substrate based colorimetric assay; assay type: functional

## CCC(CC)[C@H](NC(C)=O)[C@@H]1[C@H](O)[C@@H](C(=O)O)C[C@H]1NC(=N)N [PERAMIVIR ANHYDROUS]
Influenza A virus [1]
  IC50: 13.1 nM
Influenza A virus [2]
  IC50: 9.24 nM
Influenza A virus [3]
  IC50: 122 nM
Influenza A virus [4]
  IC50: 105 nM
Influenza A virus [5]
  IC50: 195 nM
Influenza A virus [6]
  Ratio IC50: 125
Influenza A virus [7]
  Ratio IC50: 136
Influenza A virus [8]
  Ratio IC50: 831
Influenza A virus [9]
  Ratio IC50: 1
Influenza A virus [10]
  Ratio IC50: 330

## C/C=C\[C@@H]1C[C@H](C(=O)O)N[C@H]1[C@@H](NC(C)=O)[C@](C)(CCC)OC
Influenza A virus [1]
  IC50: 0.91 nM
Influenza A virus [2]
  IC50: 1.09 nM
Influenza A virus [3]
  IC50: 1.39 nM
Influenza A virus [4]
  IC50: 2.32 nM
Influenza A virus [5]
  IC50: 4.08 nM
Influenza A virus [6]
  Ratio IC50: 5
Influenza A virus [7]
  Ratio IC50: 6
Influenza A virus [8]
  Ratio IC50: 4
Influenza A virus [9]
  Ratio IC50: 1
Influenza A virus [10]
  Ratio IC50: 3
